# MrgX1 antagonist = antagonists of human MrgX1 receptor, primary screen, HEK293 cells, Fluo-4 calcium flux; Mas-related G-protein coupled receptor member X1 (Homo sapiens), Q96LB2; AID 588676, 2011; 1.3% of 310,000 active; B-score at 10 µM; BAM8-22 antagonism; active compounds read low;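 active = calcium-response B-score plate-corrected more than 3 library SD below zero, starting fluorescence within 5 deviations, no agonist response on first addition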;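 also: peak minus trough fluorescence over baseline after final BAM8-22 challenge near maximal dose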
# Target sequence (Q96LB2 whole entry, looked up): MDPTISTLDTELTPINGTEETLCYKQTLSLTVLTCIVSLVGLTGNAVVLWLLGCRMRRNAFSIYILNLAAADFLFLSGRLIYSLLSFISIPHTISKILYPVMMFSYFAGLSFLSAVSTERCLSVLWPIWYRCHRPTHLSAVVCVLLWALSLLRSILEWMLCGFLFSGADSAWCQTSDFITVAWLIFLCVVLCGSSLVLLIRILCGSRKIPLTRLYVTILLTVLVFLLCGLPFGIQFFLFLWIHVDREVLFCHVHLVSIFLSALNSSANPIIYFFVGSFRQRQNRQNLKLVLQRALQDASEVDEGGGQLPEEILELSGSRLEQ
# MrgX1 PAM = positive allosteric modulators of MrgX1, primary screen, HEK293 cells, Fluo-4 calcium flux | 0.63% of 310,000 active | FDSS; active compounds read high | B-score at 10 µM;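 active = plate-corrected calcium response at least 3 library SD above typical, normal starting fluorescence, not activating the receptor alone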;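 also: compound read alongside a low EC10 to EC30 dose of BAM8-22 agonist; peak minus trough fluorescence over baseline measured at the second addition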
# MrgX1 ag = agonists of human MrgX1 receptor, primary screen, HEK293 cells, Fluo-4 calcium flux; Fluo-4 calcium fluorescence, agonist mode; active compounds read high; B-score at 10 µM; 0.44% of 310,000 active;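 active = calcium response B-score plate-corrected fluorescence ratio at least 3 library SD, with starting fluorescence B-score inside 5 SD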
#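 Assay system: stable human MrgX1 HEK293 cell line. Quantity: 15,000 cells per well. Schedule: cells plated overnight, dye loaded 0.5 h 37 °C, 0.5 h room temperature. Detection: Fluo-4 NW calcium-flux fluorescence, kinetic read. Read-out basis: peak-minus-minimum fluorescence over baseline, converted to B scores. Control set: positive and negative control wells on each plate.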
# RGS4 inh = RGS4 inhibitors, primary screen, cell-based, HEK293 M3R inducible RGS4, calcium flux. 0.45% of 310,000 active. Fluo-4 calcium flux; active compounds read high; triggered by carbachol at its EC20. B-score at 10 µM. Regulator of G-protein signaling 4 (Homo sapiens), P49798;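 active = B-score, a plate-corrected calcium signal, over three deviations above library mean, with baseline fluorescence within five deviations of library mean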;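 also: RGS4 expression induced by doxycycline in cells with stable M3 receptor; B-score is computed from the integrated fluorescence ratio over baseline after carbachol; higher B-score means a larger calcium signal and so more RGS4 inhibition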
# Target sequence (P49798 whole entry, looked up): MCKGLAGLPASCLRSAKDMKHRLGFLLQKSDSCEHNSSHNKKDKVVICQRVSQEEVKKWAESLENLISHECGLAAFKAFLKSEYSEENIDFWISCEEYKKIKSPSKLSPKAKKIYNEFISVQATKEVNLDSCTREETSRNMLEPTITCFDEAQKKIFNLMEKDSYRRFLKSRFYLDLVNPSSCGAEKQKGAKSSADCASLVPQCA
# RGS4 act = RGS4 potentiators or activators, primary screen, cell-based, HEK293 M3R inducible RGS4, calcium flux | B-score at 10 µM | carbachol calcium flux Fluo4; active compounds read low | 0.92% of 310,000 active;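 active = B-score of the integrated calcium signal more than 4 SD below the library mean, with starting fluorescence not abnormally high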;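 also: negative B-score means reduced calcium response which marks RGS4 activation or potentiation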
#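 Detection: kinetic calcium fluorescence imaging with Fluo4-AM dye, 2 µM / Material: HEK293 cells with stable M3R and inducible RGS4 / Schedule: recording 10 s baseline at 1 Hz, 100 s post-agonist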
# MrgX1 antag conf = MrgX1 receptor antagonists, duplicate retest, confirmation, HEK293 cells, Fluo-4 calcium flux | 19% of 2,300 active | BAM8-22 calcium flux; active compounds read low | AID 602420, 2012 | shares compounds with MrgX1 antagonist | remaining BAM8-22 calcium response % of control (active compounds read low), % at 10 µM;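 active = remaining agonist calcium response no higher than 100% minus 3 SD of agonist-only control wells, with starting fluorescence near control levels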;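 also: agonist BAM8-22 given at a near maximal EC90 to ECmax level; peak minus minimum fluorescence divided by baseline after agonist addition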
# HEK293 Ca flux = nonspecific calcium signal in parental HEK293, confirmation, counter-screen for MrgX1 antagonist project, parental HEK293 cells, Fluo-4 calcium flux | Fluo-4 calcium fluorescence, FDSS | 2% of 4,000 active | fluorescence ratio F(max-min)/F0 at 10 µM | AID 624111, 2012 | shares compounds with MrgX1 antagonist;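 active = duplicate-averaged calcium fluorescence ratio at least three times the standard deviation of buffer wells, a nonspecific response in parental cells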
# HEK293 Ca counter = calcium response in parental HEK293 cells, primary screen, counter-screen for MrgX1 allosteric activator project, cell-based, Fluo-4 calcium flux, duplicate; fluorescence ratio F(max-min)/F0 at 10 µM; shares compounds with MrgX1 antagonist; 0.4% of 4,000 active; Fluo-4 fluorescence ratio; active compounds read high;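 active = calcium fluorescence ratio, averaged over duplicates, at least 3 SD of the buffer-well ratio, meaning a nonspecific response in receptor-free cells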;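 also: untransfected parental HEK293 lacking MrgX1 used as counterscreen for MrgX1 allosteric activators; fluorescence change taken during the second addition on a kinetic imager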
# HEK293 Ca cntr2 = calcium response in parental HEK293 cells, primary screen, counter-screen for MrgX1 agonist project, cell-based, Fluo-4 calcium flux, duplicate, agonist mode; 8.7% of 4,000 active; Fluo-4 calcium fluorescence (FDSS); active compounds read high; shares compounds with MrgX1 antagonist; fluorescence ratio F(max-min)/F0 at 10 µM;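 active = calcium fluorescence ratio at least three times the spread of buffer wells, meaning a non-specific response in parental cells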
# Active calls of the source: *; i = inactive; · = no result shown. Shown are actives, neighbours in structure and some others; about 3.5% of the full set was active somewhere.
SMILES,MrgX1 antagonist,MrgX1 PAM,MrgX1 ag,RGS4 inh,RGS4 act,MrgX1 antag conf,HEK293 Ca flux,HEK293 Ca counter,HEK293 Ca cntr2
COc1cc(OC)c2c(c1O)OC(c1ccccc1)CC2=O (stereo not drawn),i,i,i,i,i,·,·,·,·
Cc1c(C(=O)N2CCN(Cc3ccccc3)CC2)oc2c1C(=O)CC(C)(C)C2,i,i,i,i,i,·,·,·,·
COc1ccc2nc(Nc3sc4c(c3C(N)=O)CCCC4)sc2c1,i,i,i,·,·,·,·,·,·
CCn1ccnc1CN1CCN(CCC(C)C)C(CCO)C1 (stereo not drawn),-6.2*,i,i,i,i,i,i,i,i
c1ccc(COc2ccc(OCCn3cncn3)cc2)cc1,-5.9*,i,i,i,i,i,i,i,i
Cc1cc(OCC(=O)N2CCN(c3ccccn3)CC2)c(C)cc1Br,i,i,i,i,i,·,·,·,·
Cc1nn(C(C)C(=O)N2CCOCC2)c(C)c1[N+](=O)[O-] (stereo not drawn),i,i,i,i,i,·,·,·,·
O=C(NC1=NCCS1)c1cc(-c2ccc(F)cc2)nc2ccccc12,i,i,i,i,i,·,·,·,·
O=C(NC1CC1)C1CCN(S(=O)(=O)c2cc(Cl)ccc2Cl)CC1,-5.4*,i,i,i,i,i,i,i,i
Cc1cc(-c2csc3ncnc(N4CCN(C)CC4)c23)cc(C)c1C,-4.9*,i,i,i,i,i,i,i,i
CCOc1ccc(NC(=O)CN(C)C(=O)CCNC(=O)c2ccc(Br)cc2)cc1OCC,i,i,i,i,i,·,·,·,·
Cc1ncoc1C(=O)N1CCCC(C(=O)c2cccc(OC(C)C)c2)C1 (stereo not drawn),-6.1*,i,i,i,i,i,i,i,i
Cc1ccc(C)c(-n2c(SCC(=O)Nc3nonc3C)nnc2-c2ccoc2C)c1,-5.4*,i,i,i,i,83%*,i,i,i
Cc1ccc2cc(CN(Cc3cccs3)Cc3nnnn3CC3CCCO3)c(=O)[nH]c2c1 (stereo not drawn),-4.8*,i,i,i,i,i,i,i,i
O=C(O)CNC(=O)C(CS)Cc1ccccc1 (stereo not drawn),-8.6*,i,i,·,·,i,i,i,i
O=C(Oc1cccc(/C=N/NC(=O)c2ccccn2)c1)c1ccc([N+](=O)[O-])cc1,i,i,i,i,i,·,·,·,·
COC(=O)C(NC(=O)c1ccccc1)c1ccccc1 (stereo not drawn),-9.4*,i,i,i,i,i,i,i,i
Cc1nn(-c2ccccc2)c2nc(-c3ccncc3)cc(C(=O)NCc3ccco3)c12,-5.9*,i,i,i,i,i,i,i,i
COc1ccccc1C1C(C#N)=C(N)N(c2cccnc2)C2=C1C(=O)CC(C)(C)C2 (stereo not drawn),-8.8*,i,i,i,i,i,i,i,i
Cc1c(Cl)cccc1NC(=S)NCCCN(C)C,-5.5*,i,i,i,i,i,i,i,i
CC(C)(C)NC(=O)/C(=C\C=C\c1ccccc1)NC(=O)c1ccc([N+](=O)[O-])cc1,i,i,i,i,i,·,·,·,·
CC1CC(C)CN(CCCNC(=O)CN2C(=O)c3cccnc3Oc3ccc(Cl)cc32)C1 (stereo not drawn),i,i,i,i,i,·,·,·,·
CSc1ccccc1OCc1cc(C(=O)N2CCCC(C)C2)no1 (stereo not drawn),-5.7*,i,i,i,i,i,i,i,i
CCOC(=O)COc1c(/C=N\OC)cc(Cl)cc1OC,i,i,i,i,i,·,·,·,·
COC(=O)c1sc(-c2ccc(C(C)(C)C)cc2)cc1NC(=O)COCC(=O)O,-4.7*,i,i,i,i,68%*,i,i,60*
SMILES,MrgX1 antagonist,MrgX1 PAM,MrgX1 ag,RGS4 inh,RGS4 act,MrgX1 antag conf,HEK293 Ca flux,HEK293 Ca counter,HEK293 Ca cntr2
O=C(Nc1ccc(F)cc1)Nc1cc(OCC(F)(F)F)cc(OCC(F)(F)F)c1,-6*,i,i,i,i,62%*,i,i,i
Cc1cccc(CN2CCN(C(=S)Nc3ccccc3)CC2)c1,-5*,i,i,i,i,i,i,i,i
CC(C)Oc1ccc(C(=O)Nc2nnc(SCC(=O)N3CCOCC3)s2)cc1,-4.9*,i,i,i,i,i,i,i,i
CCOC(=O)[C@@H]1[C@H]2COc3ccc(Br)cc3[C@@H]2N2C(=O)N(c3ccccc3)C(=O)[C@@]12C,i,i,i,i,i,·,·,·,·
Cc1ccc(S(=O)(=O)N2CCOCC2)cc1NC(=O)COC(=O)COc1cccc2c1OC(C)(C)C2,i,i,i,i,i,·,·,·,·
COC(=O)c1cc(NC(=S)NC(=O)c2ccccc2)ccc1N1CCOCC1,i,i,i,i,i,·,·,·,·
Cc1ccc(NC(=O)CN2C(=O)CNC2=O)cc1,i,i,i,i,i,·,·,·,·
CCN1CCN(CC(=O)N/N=C/c2cc(Br)cs2)CC1,i,i,i,i,i,·,·,·,·
Cc1cccc(OCCOC(=O)c2c(-c3ccccc3)noc2C)c1,i,i,i,i,i,·,·,·,·
O=C(C1CCCN(S(=O)(=O)c2cccc3cccnc23)C1)N1CCN(c2ccc(F)cc2)CC1 (stereo not drawn),i,i,i,i,i,·,·,·,·
NC(=O)NC(=O)COC(=O)[C@H](Cc1ccccc1)NC(=O)c1cccs1,i,i,i,i,i,·,·,·,·
COc1ccc2oc3ccccc3c(=O)c2c1,i,i,i,i,i,·,·,·,·
